Assays:
[1] = test system: Mast/stem cell growth factor receptor Kit (Homo sapiens), P10721 [V559D,T670I]; test: Binding affinity to human partial length KIT V559D/T670I double mutant (Y545 to D952 residues) expressed in bacterial expression system assessed as remaining unbound target protein level at 1000 nM by Kinomescan method relative to control
Summary of the method: (§1)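 KINOMEscan competition-binding profiling across the panel of 468 kinases and mutants, with inhibitor tested at 1 μM. Binding is expressed as percent of control, with DMSO as the reference control.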

[2] = biological target: Homeodomain-interacting protein kinase 2 (Homo sapiens) (UniProt Q9H2X6); test: Binding affinity to wild-type human partial length HIPK2 (M153 to S564 residues) expressed in mammalian expression system assessed as remaining unbound target protein level at 1000 nM by Kinomescan method relative to control
Summary of the method: (§2)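 KINOMEscan binding panel of 468 kinases/mutants. Inhibitor was tested at a single concentration of 1 μM. Binding is reported as percent of control, defined relative to a DMSO control.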

[3] = biological target: Ribosomal protein S6 kinase alpha-2 (Homo sapiens) (UniProt Q15349); test: Binding affinity to wild-type human partial length N-terminal RSK3 kinase domain 1 (M1 to Q385 residues) expressed in bacterial expression system assessed as remaining unbound target protein level at 1000 nM by Kinomescan method relative to control
[4] = biological target: Serine/threonine-protein kinase NLK (Homo sapiens) (UniProt Q9UBE8); test: Binding affinity to wild-type human full length NLK (M13 to E527 residues) expressed in bacterial expression system assessed as remaining unbound target protein level at 1000 nM by Kinomescan method relative to control
Summary of the method: (§3)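 Single-point competition binding screen across a panel of 468 kinases and mutants, with the inhibitor at 1 μM. Binding is read out as percent of a DMSO control, and targets below 1 percent control were classed as strong binders.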

[5] = biological target: Calcium/calmodulin-dependent protein kinase kinase 1 (Homo sapiens) (UniProt Q8N5S9); test: Binding affinity to wild-type human partial length CAMKK1 (R65 to E414 residues) expressed in bacterial expression system assessed as remaining unbound target protein level at 1000 nM by Kinomescan method relative to control
[6] = biological target: Serine/threonine-protein kinase PLK3 (Homo sapiens) (UniProt Q9H4B4); test: Binding affinity to wild-type human partial length PLK3 (A42 to L334 residues) expressed in mammalian expression system assessed as remaining unbound target protein level at 1000 nM by Kinomescan method relative to control
[7] = biological target: Cyclin-dependent kinase 14 (Homo sapiens) (UniProt O94921); test: Binding affinity to wild-type human full length PFTK1 (M1 to H451 residues) expressed in bacterial expression system assessed as remaining unbound target protein level at 1000 nM by Kinomescan method relative to control
Summary of the method: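 KINOMEscan competition binding profile across a panel of 468 kinases and mutants, with the inhibitor tested at a single concentration of 1 μM. Binding is reported as percent of control, meaning signal relative to a DMSO control.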

[8] = biological target: Cyclin-dependent kinase 11B (Homo sapiens, UniProt P21127); test: Inhibition of recombinant GST-tagged inactive state of human CDK11
[9] = biological target: Receptor-interacting serine/threonine-protein kinase 4 (Homo sapiens) (UniProt P57078); test: Binding affinity to wild-type human partial length RIPK4 (M1 to V303 residues) expressed in mammalian expression system assessed as remaining unbound target protein level at 1000 nM by Kinomescan method relative to control
[10] = biological target: Mitogen-activated protein kinase kinase kinase 2 (Homo sapiens) (UniProt Q9Y2U5); test: Binding affinity to wild-type human partial length MAP3K2 (S315 to H619 residues) expressed in mammalian expression system assessed as remaining unbound target protein level at 1000 nM by Kinomescan method relative to control; summary of the method: as §2
[11] = biological target: Tyrosine-protein kinase HCK (Homo sapiens) (UniProt P08631); test: Binding affinity to wild-type human full length HCK (M22 to P526 residues) expressed in bacterial expression system assessed as remaining unbound target protein level at 1000 nM by Kinomescan method relative to control; summary of the method: as §3
[12] = AUC (0 to infinity) in mouse at 10 mg/kg, po by LC-MS/MS analysis; assay type: ADME, organism-based; design: dose 10 mg/kg, route oral, time infinity; details: in vivo
Summary of the method: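 Non-compartmental PK. Male SD rats 190-210 g, mice and beagle dogs acclimatized one week, fasted 12 h with water, split into iv and po groups (mice 48, rats 6, dogs 6). iv 3/3/2 mg/kg (mice/rats/dogs); po 10/20/10 mg/kg; vehicle DMSO in 5% glucose water. Blood at 2 or 5 to 720 min; plasma protein-precipitated with methanol, caffeine internal standard, LC-MS/MS.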

[13] = biological target: Cyclin-dependent kinase 4 (Homo sapiens) (UniProt P11802); test: Binding affinity to wild-type human full length CDK4 (M1 to E303 residues) expressed in mammalian expression system assessed as remaining unbound target protein level at 1000 nM by Kinomescan method relative to control
Summary of the method: (§4)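 KINOMEscan competitive binding profile at 1 μM inhibitor. Remaining target binding reported as percent of DMSO control.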

[14] = test system: Receptor-type tyrosine-protein kinase FLT3 (Homo sapiens), P36888 [K663Q]; test: Binding affinity to human partial length FLT3 K663Q mutant (V592 to Y969 residues) expressed in bacterial expression system assessed as remaining unbound target protein level at 1000 nM by Kinomescan method relative to control; summary of the method: as §1
[15] = biological target: Discoidin domain-containing receptor 2 (Homo sapiens) (UniProt Q16832); test: Binding affinity to wild-type human partial length DDR2 (V555 to E855 residues) expressed in mammalian expression system assessed as remaining unbound target protein level at 1000 nM by Kinomescan method relative to control
[16] = biological target: Serine/threonine-protein kinase PAK 2 (Homo sapiens) (UniProt Q13177); test: Binding affinity to wild-type human partial length PAK2 (P151 to R525 residues) expressed in bacterial expression system assessed as remaining unbound target protein level at 1000 nM by Kinomescan method relative to control
[17] = biological target: Macrophage colony-stimulating factor 1 receptor (Homo sapiens) (UniProt P07333); test: Binding affinity to wild-type human partial length CSF1R (I564 to S939 residues) expressed in bacterial expression system assessed as remaining unbound target protein level at 1000 nM by Kinomescan method relative to control
[18] = biological target: Phosphatidylinositol 4,5-bisphosphate 3-kinase catalytic subunit alpha isoform (Homo sapiens) (UniProt P42336); test: Binding affinity to wild-type human partial length PIK3CA (R108 to N1068 residues) expressed in mammalian expression system assessed as remaining unbound target protein level at 1000 nM by Kinomescan method relative to control
[19] = biological target: Transient receptor potential cation channel subfamily M member 6 (Homo sapiens) (UniProt Q9BX84); test: Binding affinity to wild-type human partial length TRPM6 (Q1723 to I1998 residues) expressed in mammalian expression system assessed as remaining unbound target protein level at 1000 nM by Kinomescan method relative to control
[20] = biological target: Casein kinase I isoform delta (Homo sapiens) (UniProt P48730); test: Binding affinity to wild-type human full length CSNK1D (M1 to K409 residues) expressed in bacterial expression system assessed as remaining unbound target protein level at 1000 nM by Kinomescan method relative to control; summary of the method: as §4

Sequence of Transient receptor potential cation channel subfamily M member 6 (Homo sapiens) (Q9BX84 whole entry, the tested form may be a part, canonical isoform): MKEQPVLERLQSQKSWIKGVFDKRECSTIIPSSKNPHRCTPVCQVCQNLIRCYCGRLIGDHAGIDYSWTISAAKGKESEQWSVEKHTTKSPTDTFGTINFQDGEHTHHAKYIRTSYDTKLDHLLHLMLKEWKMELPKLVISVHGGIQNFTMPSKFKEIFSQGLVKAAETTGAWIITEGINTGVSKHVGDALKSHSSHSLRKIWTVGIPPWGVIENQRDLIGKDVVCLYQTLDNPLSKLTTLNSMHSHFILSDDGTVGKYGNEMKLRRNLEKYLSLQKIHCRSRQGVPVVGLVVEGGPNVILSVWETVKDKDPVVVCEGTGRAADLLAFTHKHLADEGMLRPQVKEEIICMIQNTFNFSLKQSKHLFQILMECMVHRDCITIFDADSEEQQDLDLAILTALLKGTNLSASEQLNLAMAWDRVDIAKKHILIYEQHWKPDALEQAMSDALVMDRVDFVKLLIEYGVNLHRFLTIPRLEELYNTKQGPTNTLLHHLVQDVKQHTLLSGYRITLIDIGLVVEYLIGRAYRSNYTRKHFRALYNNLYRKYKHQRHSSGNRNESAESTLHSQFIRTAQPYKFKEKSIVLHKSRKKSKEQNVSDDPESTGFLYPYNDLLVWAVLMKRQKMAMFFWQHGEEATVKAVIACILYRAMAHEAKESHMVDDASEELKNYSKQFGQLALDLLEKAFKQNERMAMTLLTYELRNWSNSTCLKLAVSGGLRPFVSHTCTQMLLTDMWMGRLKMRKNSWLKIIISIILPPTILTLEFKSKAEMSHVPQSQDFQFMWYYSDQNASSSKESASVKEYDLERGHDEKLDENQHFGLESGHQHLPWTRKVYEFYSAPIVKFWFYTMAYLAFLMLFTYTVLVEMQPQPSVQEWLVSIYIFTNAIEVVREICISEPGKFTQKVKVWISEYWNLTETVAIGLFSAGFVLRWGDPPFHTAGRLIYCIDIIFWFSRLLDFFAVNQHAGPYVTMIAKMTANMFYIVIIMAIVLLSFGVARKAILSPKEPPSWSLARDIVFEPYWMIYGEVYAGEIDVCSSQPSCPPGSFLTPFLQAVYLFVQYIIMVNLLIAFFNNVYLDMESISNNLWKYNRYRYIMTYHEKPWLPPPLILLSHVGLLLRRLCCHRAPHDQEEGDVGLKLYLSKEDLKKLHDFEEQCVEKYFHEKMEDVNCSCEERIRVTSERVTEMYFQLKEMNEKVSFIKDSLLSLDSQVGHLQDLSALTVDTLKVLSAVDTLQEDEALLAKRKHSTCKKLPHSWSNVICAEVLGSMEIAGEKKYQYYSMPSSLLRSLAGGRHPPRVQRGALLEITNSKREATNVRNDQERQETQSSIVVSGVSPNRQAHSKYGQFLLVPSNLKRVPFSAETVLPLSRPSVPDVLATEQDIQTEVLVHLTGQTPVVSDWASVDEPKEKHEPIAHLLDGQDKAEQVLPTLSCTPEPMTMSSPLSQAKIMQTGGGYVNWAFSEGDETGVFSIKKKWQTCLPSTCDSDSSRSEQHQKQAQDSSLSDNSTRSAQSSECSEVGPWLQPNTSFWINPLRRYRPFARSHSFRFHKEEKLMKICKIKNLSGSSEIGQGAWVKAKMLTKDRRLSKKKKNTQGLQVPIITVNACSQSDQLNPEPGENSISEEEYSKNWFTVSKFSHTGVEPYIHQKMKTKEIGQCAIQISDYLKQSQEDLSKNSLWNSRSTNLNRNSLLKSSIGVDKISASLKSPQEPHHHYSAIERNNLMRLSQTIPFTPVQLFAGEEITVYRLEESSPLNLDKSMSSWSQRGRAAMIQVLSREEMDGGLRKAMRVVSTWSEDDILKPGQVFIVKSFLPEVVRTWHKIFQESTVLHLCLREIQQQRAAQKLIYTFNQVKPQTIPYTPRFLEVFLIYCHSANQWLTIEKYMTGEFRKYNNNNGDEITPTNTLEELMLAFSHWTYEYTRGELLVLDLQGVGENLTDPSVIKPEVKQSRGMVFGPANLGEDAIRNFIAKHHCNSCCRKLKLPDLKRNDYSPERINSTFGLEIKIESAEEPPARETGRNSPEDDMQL
Sequence of Tyrosine-protein kinase HCK (Homo sapiens) (P08631 2-526 limits assumed): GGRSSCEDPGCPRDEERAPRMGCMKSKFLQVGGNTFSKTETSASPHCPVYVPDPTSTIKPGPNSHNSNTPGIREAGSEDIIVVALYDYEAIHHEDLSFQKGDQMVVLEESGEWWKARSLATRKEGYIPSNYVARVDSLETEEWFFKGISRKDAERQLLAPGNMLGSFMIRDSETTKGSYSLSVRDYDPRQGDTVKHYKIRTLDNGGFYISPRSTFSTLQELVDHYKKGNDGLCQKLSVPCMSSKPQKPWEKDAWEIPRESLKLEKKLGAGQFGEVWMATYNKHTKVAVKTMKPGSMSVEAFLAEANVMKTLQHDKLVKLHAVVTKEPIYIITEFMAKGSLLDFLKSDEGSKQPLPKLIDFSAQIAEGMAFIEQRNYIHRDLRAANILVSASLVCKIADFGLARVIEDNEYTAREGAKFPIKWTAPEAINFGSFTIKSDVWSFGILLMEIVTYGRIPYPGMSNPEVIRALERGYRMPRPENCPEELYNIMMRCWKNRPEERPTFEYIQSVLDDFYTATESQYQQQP
Sequence of Serine/threonine-protein kinase PAK 2 (Homo sapiens) (Q13177 whole entry, the tested form may be a part): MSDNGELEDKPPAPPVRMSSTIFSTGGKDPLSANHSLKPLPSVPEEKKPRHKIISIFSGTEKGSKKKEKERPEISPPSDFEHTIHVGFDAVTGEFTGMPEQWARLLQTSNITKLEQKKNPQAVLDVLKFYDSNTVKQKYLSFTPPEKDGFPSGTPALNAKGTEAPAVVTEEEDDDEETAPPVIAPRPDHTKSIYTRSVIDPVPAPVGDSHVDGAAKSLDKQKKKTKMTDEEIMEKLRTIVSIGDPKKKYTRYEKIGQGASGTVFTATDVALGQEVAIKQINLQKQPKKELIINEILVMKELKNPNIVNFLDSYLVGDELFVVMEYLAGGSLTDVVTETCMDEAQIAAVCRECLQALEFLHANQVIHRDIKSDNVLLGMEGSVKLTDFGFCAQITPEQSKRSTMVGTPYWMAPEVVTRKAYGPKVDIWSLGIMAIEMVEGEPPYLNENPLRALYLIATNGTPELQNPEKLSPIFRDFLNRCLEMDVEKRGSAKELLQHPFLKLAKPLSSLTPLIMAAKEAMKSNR
Sequence of Mast/stem cell growth factor receptor Kit (Homo sapiens), P10721 [V559D,T670I] (P10721 whole entry V559D/T670I, the tested form may be a part): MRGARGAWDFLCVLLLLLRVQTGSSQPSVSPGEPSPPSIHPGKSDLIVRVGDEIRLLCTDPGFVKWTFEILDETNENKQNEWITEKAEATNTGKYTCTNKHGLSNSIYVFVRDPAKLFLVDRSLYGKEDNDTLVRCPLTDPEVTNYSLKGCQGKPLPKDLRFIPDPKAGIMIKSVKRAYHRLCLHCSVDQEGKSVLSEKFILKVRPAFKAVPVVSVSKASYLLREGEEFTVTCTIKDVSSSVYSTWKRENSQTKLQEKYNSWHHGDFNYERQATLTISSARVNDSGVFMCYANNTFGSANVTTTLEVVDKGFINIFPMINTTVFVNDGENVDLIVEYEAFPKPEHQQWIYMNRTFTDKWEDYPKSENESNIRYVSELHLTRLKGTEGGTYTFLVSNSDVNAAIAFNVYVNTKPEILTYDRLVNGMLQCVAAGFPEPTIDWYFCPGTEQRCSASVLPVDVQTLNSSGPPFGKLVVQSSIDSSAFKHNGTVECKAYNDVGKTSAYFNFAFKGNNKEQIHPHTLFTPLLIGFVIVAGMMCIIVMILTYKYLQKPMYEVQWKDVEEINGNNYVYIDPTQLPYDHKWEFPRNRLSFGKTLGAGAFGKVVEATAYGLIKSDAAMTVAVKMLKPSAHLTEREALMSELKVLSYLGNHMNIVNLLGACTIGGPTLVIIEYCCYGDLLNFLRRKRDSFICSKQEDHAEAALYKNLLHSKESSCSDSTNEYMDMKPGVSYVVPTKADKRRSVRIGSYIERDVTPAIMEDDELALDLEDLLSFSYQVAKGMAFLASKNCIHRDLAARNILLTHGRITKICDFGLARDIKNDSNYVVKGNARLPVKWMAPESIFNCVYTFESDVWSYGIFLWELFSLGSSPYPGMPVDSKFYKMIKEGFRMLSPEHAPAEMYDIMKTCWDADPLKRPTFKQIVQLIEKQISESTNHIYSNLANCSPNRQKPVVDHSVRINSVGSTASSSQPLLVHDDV
Sequence of Calcium/calmodulin-dependent protein kinase kinase 1 (Homo sapiens) (Q8N5S9 whole entry, looked up, the tested form may be a part): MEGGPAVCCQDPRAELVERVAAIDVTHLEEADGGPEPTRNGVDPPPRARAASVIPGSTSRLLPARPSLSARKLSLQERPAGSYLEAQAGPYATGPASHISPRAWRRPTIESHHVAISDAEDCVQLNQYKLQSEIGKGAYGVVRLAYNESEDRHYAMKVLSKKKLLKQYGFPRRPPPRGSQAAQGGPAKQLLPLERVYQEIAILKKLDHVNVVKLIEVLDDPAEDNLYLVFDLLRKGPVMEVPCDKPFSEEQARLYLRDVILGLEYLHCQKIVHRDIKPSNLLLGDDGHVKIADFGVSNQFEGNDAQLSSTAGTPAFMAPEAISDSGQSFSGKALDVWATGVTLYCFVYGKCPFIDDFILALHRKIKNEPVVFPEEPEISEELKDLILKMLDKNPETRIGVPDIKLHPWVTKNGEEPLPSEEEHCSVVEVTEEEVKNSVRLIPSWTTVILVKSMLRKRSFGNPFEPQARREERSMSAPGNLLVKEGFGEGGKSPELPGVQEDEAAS
Sequence of Cyclin-dependent kinase 4 (Homo sapiens) (P11802 whole entry, the tested form may be a part): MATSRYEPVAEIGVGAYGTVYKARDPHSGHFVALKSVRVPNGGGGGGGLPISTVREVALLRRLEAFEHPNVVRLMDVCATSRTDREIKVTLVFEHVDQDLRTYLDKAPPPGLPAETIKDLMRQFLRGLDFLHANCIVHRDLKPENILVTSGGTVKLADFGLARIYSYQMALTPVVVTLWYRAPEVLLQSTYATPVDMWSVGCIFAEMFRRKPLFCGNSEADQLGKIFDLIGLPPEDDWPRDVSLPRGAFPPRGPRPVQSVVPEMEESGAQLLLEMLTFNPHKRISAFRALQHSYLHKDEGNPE

COCCN[C@H]1CC[C@H](Nc2cc(-c3csc(NCC4(C#N)CCOCC4)n3)c(Cl)cn2)CC1
Activity [1]: 89% | Activity [2]: 74% | Activity [3]: 90% | Activity [4]: 100% | Activity [5]: 84% | Activity [6]: 99% | Activity [7]: 80% | IC50 [8]: > 10 µM | Activity [9]: 100% | Activity [10]: 74% | Activity [11]: 100% | AUC(0-inf) [12]: 612 ng·h/mL | Activity [13]: 93% | Activity [14]: 97% | Activity [15]: 97% | Activity [16]: 85% | Activity [17]: 87% | Activity [18]: 95% | Activity [19]: 89% | Activity [20]: 66%
